These results are taken from ChEMBL document CHEMBL1944618, “Synthesis and antifungal activity of a new series of 2-(1H-imidazol-1-yl)-1-phenylethanol derivatives” (Eur J Med Chem, 2012).

For series [1], the system named is Pichia kudriavzevii. Briefly: Antifungal activity against Candida krusei PMC 0613 after 48 hrs by M27-A3 CLSI method. Format: functional. Summed up: (§1)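 Broth microdilution in RPMI 1640, two-fold serial dilutions, final test range 0.125–64 µg mL-1 (fluconazole reference 0.0078–128 µg mL-1). Inoculum 1.0×10^3–1.5×10^3 cells mL-1 from yeasts grown 24 h at 35 °C on Sabouraud dextrose agar. Incubation 35 °C, read at 48 h. MIC = lowest concentration giving >50% turbidity decrease versus growth control. Run three times in triplicate. C. parapsilosis ATCC22019 served as QC.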

Series [2] concerns Candida tropicalis. The series can be described thus: Antifungal activity against Candida tropicalis DSM11953 after 48 hrs by M27-A3 CLSI method.
In series [3] the test system is Candida albicans. The series can be described thus: Antifungal activity against Candida albicans ATCC 24433 after 48 hrs by M27-A3 CLSI method. Format: functional. Summed up:
as §1

In series [4] the test system is Candida parapsilosis. Briefly: Antifungal activity against Candida parapsilosis DSM 11224 after 48 hrs by M27-A3 CLSI method. Format: functional. In a few lines:
as §1

The test system of series [5] is Pichia kudriavzevii. The series can be described thus: Ratio MIC for fluconazole to compound for Candida krusei after 48 hrs by M27-A3 CLSI method. Format: functional.
For series [6], the system named is Pichia kudriavzevii. The series can be described thus: Ratio MIC for fluconazole to compound for Candida krusei PMC0613 after 48 hrs by M27-A3 CLSI method.
For series [7], the system named is Pichia kudriavzevii. The series can be described thus: Ratio MIC for fluconazole to compound for Candida krusei PMC 0613 after 48 hrs by M27-A3 CLSI method. In kind it is functional.
In series [8] the test system is Pichia kudriavzevii. Briefly: Antifungal activity against Candida krusei after 48 hrs by M27-A3 CLSI method. In kind it is functional. In a few lines:
as §1

The subject of series [9] is Candida parapsilosis. The series can be described thus: Antifungal activity against Candida parapsilosis ATCC 22019 after 48 hrs by M27-A3 CLSI method. Particulars: Lodderomyces parapsilosis, ATCC 22019, 48 h. Format: functional. In a few lines:
as §1

The nature of series [10]: Cytotoxicity against human U937 cells after 48 hrs by MTT assay. In kind it is cell-based, U-937. In a few lines: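 U937 human monocytic cells, 2×10^4 per well, in phenol-red-free RPMI 1640 with 10% FBS, L-glutamine, penicillin and streptomycin. Exposed 48 h at 37 °C, 5% CO2, to compounds dissolved in DMSO at final 8–128 µg mL-1, at least five concentrations, each in three replicates. MTT added for 3–4 h, crystals dissolved, OD read at 570 nm. CC50 taken against DMSO-only control. Means ± SD from three independent experiments.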
Background: Formazan colour is commonly taken as a measure of viable cells.

Another series has as its system Candida. Briefly: Antifungal activity against Candida sp. after 48 hrs by M27-A3 CLSI method. Format: functional. Summed up: as §1
Series [11] has as its system Nakaseomyces glabratus. Briefly: Antifungal activity against Candida glabrata PMC 0805 after 48 hrs by M27-A3 CLSI method. In kind it is functional. Particulars: PMC 0805, 48 h. Summed up:
as §1

For series [12], the system named is Candida parapsilosis. Briefly: Antifungal activity against Candida parapsilosis after 48 hrs by M27-A3 CLSI method. Format: functional. The note with it: Lodderomyces parapsilosis. In a few lines:
as §1

Series [13] relates to Candida albicans. The series can be described thus: Antifungal activity against Candida albicans ATCC 76615 after 48 hrs by M27-A3 CLSI method. Format: functional. The note with it: ATCC 76615, 48 h. In a few lines: as §1
In series [14] the test system is Pichia kudriavzevii. The series can be described thus: Antifungal activity against Candida krusei DSM 6128 after 48 hrs by M27-A3 CLSI method. Format: functional. The note with it: DSM 6128, 48 h. In a few lines: as §1
The test system of series [15] is Candida tropicalis. Briefly: Antifungal activity against Candida tropicalis after 48 hrs by M27-A3 CLSI method. In kind it is functional. In a few lines: as §1
For series [16], the system named is Candida albicans. Briefly: Antifungal activity against Candida albicans after 48 hrs by M27-A3 CLSI method. Format: functional. In a few lines: as §1
Series [17] deals with Candida tropicalis. Briefly: Antifungal activity against Candida tropicalis DSM 11953 after 48 hrs by M27-A3 CLSI method. Particulars: DSM 11953, 48 h. In kind it is functional. Summed up:
as §1

In series [18] the test system is Nakaseomyces glabratus. Briefly: Antifungal activity against Candida glabrata after 48 hrs by M27-A3 CLSI method. Format: functional. Summed up:
as §1

Series [19] relates to Candida albicans. Briefly: Antifungal activity against Candida albicans ATCC 3153 after 48 hrs by M27-A3 CLSI method. Format: functional. Particulars: ATCC 3153, 48 h. In a few lines: as §1
The nature of series [20]: Selectivity index, ratio of CC50 for human U937 cells to MIC for Candida Sp. Format: functional, U-937. In a few lines:
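SI = CC50 from the 48 h U937 MTT assay divided by the mean MIC across all Candida species. That MIC comes from CLSI M27-A3 broth microdilution in RPMI 1640, 35 °C, read at 48 h.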

The subject of series [21] is Candida albicans. The series can be described thus: Antifungal activity against Candida albicans ATCC 10231 after 48 hrs by M27-A3 CLSI method. In kind it is functional. Particulars: ATCC 10231, 48 h. In a few lines:
as §1

Values after ≈ are worked out from the molar mass of the structure shown.

In general, MIC refers to the least concentration at which growth counts as inhibited. A high value points to a less susceptible organism. As to `O=C(OC(Cn1ccnc1)c1ccccc1)c1ccc(-c2ccccc2)cc1` (single isomer, unassigned; (+)), the MIC was found to be 21.33 µg/mL (≈ 57.9 µM) against Pichia kudriavzevii [1], 26.67 µg/mL (≈ 72.4 µM) with Candida tropicalis [2], 33.7 µg/mL (≈ 91.5 µM) against Candida albicans [3] and 26.67 µg/mL (≈ 72.4 µM) in the series on Candida parapsilosis [4].
In the case of `O=C(OC(Cn1ccnc1)c1ccc(F)cc1)c1ccc(-c2ccccc2)cc1` (single isomer, unassigned; (-)), the minimal inhibitory concentration (MIC) with Pichia kudriavzevii [1] worked out at 0.125 µg/mL (≈ 0.323 µM); against Candida tropicalis [2] it was 0.27 µg/mL (≈ 0.699 µM); against Candida albicans [3], 0.125 µg/mL (≈ 0.323 µM); against Candida parapsilosis [4], 0.08 µg/mL (≈ 0.207 µM). In addition, the Ratio in the series with Pichia kudriavzevii [5], in the series on Pichia kudriavzevii [6] and in the series with Pichia kudriavzevii [7] was 90 each time.
One may read the CC50 as the concentration at which the toxic effect on the cells reaches its halfway point. One may read the MIC50 as an inhibitory concentration at the 50% level, which refers to growth in some studies and to a panel of isolates in others. Lower therefore signals greater potency. The MIC90 is the lowest concentration that inhibits either 90% of growth or 90% of the strains tested, depending on the study. A lower MIC90 goes with higher susceptibility. For the compound `O=C(OC(Cn1ccnc1)c1ccc(F)cc1)c1ccc(-c2ccccc2)cc1` (racemic), the minimal inhibitory concentration (MIC) against Pichia kudriavzevii [8] came to 2.25 µg/mL (≈ 5.82 µM); in the series on Candida parapsilosis [9], 2 µg/mL (≈ 5.18 µM); against Candida it was 2.5 µg/mL (≈ 6.47 µM); with Nakaseomyces glabratus [11] it was 1 µg/mL (≈ 2.59 µM); in the series with Pichia kudriavzevii [1] it was 0.83 µg/mL (≈ 2.15 µM); in the series with Candida parapsilosis [12] it was 1.3 µg/mL (≈ 3.36 µM). Also, the MIC against Candida tropicalis [2] was 2.17 µg/mL (≈ 5.62 µM); with Candida albicans [3], 1.5 µg/mL (≈ 3.88 µM); in the series with Candida albicans [13] it was 4 µg/mL (≈ 10.4 µM); in the series on Pichia kudriavzevii [14], 4 µg/mL (≈ 10.4 µM); against Candida tropicalis [15], 4.08 µg/mL (≈ 10.6 µM); against Candida albicans [16] it was 4.4 µg/mL (≈ 11.4 µM). In addition, the minimal inhibitory concentration (MIC) with Candida tropicalis [17] is 1 µg/mL (≈ 2.59 µM); against Candida parapsilosis [4] it was 0.42 µg/mL (≈ 1.09 µM); in the series on Nakaseomyces glabratus [18], 1 µg/mL (≈ 2.59 µM); in the series on Candida albicans [19], 0.25 µg/mL (≈ 0.647 µM); in the series on Candida albicans [21], 8 µg/mL (≈ 20.7 µM). This compound also gave a CC50 at 48 h in series [10] of 41.5 µg/mL (≈ 107 µM). The values for the MIC50 in the series on Candida and in the series on Candida albicans [16] were 1 µg/mL (≈ 2.59 µM) and 4 µg/mL (≈ 10.4 µM), respectively. Further, the MIC90 in the series on Candida and in the series with Candida albicans [16] was 8 µg/mL (≈ 20.7 µM) each time. Moreover, the Ratio in the series with Pichia kudriavzevii [5] came out at 11. The “Selectivity Index” value in series [20] amounted to 12.
Regarding `O=C(OC(Cn1ccnc1)c1ccccc1)c1ccc(-c2ccccc2)cc1` (single isomer, unassigned; (-)), the minimum inhibitory concentration (MIC) in the series with Pichia kudriavzevii [1] was determined as 0.37 µg/mL (≈ 1 µM); against Candida tropicalis [2] it was 0.15 µg/mL (≈ 0.407 µM); in the series with Candida albicans [3], 0.15 µg/mL (≈ 0.407 µM); against Candida parapsilosis [4], 0.125 µg/mL (≈ 0.339 µM). The Ratio in the series on Pichia kudriavzevii [5], in the series with Pichia kudriavzevii [6] and with Pichia kudriavzevii [7] was 30 throughout.
Consider `O=C(OC(Cn1ccnc1)c1ccccc1)c1ccc(-c2ccccc2)cc1` (racemic), for which the MIC was found to be 4.7 µg/mL (≈ 12.8 µM) against Pichia kudriavzevii [8]; 2 µg/mL (≈ 5.43 µM) against Candida parapsilosis [9]; 2.1 µg/mL (≈ 5.7 µM) in the series on Candida; 4 µg/mL (≈ 10.9 µM) in the series with Nakaseomyces glabratus [11]; 0.67 µg/mL (≈ 1.82 µM) with Pichia kudriavzevii [1]; 0.7 µg/mL (≈ 1.9 µM) with Candida parapsilosis [12]. Further, the MIC in the series on Candida tropicalis [2] came to 0.58 µg/mL (≈ 1.57 µM); against Candida albicans [3], 0.37 µg/mL (≈ 1 µM); in the series on Candida albicans [13], 4 µg/mL (≈ 10.9 µM); in the series on Pichia kudriavzevii [14], 2 µg/mL (≈ 5.43 µM); against Candida tropicalis [15], 0.5 µg/mL (≈ 1.36 µM); in the series with Candida albicans [16], 3.7 µg/mL (≈ 10 µM). The MIC with Candida tropicalis [17] was found to be 0.25 µg/mL (≈ 0.679 µM); in the series with Candida parapsilosis [4] it was 0.33 µg/mL (≈ 0.896 µM); in the series with Nakaseomyces glabratus [18], 4 µg/mL (≈ 10.9 µM); against Candida albicans [19], 0.25 µg/mL (≈ 0.679 µM); in the series with Candida albicans [21] it was 1 µg/mL (≈ 2.71 µM). The CC50 at 48 h in series [10] is above 128 µg/mL. Besides, the MIC50 is 0.5 µg/mL (≈ 1.36 µM) against Candida and 1 µg/mL (≈ 2.71 µM) in the series with Candida albicans [16]. For the same compound, the MIC90 stood at 4 µg/mL (≈ 10.9 µM) against Candida and 8 µg/mL (≈ 21.7 µM) against Candida albicans [16]. Moreover, the Ratio in the series on Pichia kudriavzevii [5] turned out to be 5. Besides, the “Selectivity Index” value in series [20] is recorded as above 44.1.
